13 molecules from PubChem BioAssay can be followed below.

Activity calls are given as the source filed them.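 Rule for the calls, unless noted: active = inhibition of the reporter signal at or above 50%; inactive = inhibition below 50%.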

A short description of experiment [1]: inhibitors of TNFa-induced NFkB p65 translocation, primary screen, imaging, HUVEC, MLSMR starter and 10KST1 sets (AID 438;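 active = inhibition above 20% together with a positive visual image hit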;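 note: compound added about 3h40 before a 20 min TNFalpha stimulation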;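 for inhibition: signal is the nuclear over cytoplasmic p65 intensity ratio per well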). To be noted: HUVEC TNFa-induced p65 nuclear translocation; cell count: measured here: nuclei count (cytotoxicity indicator), at 2.08 µM; inhibition: at 2 µM, stronger effect = higher value, 0% TNFa-plus-vehicle, 100% no-TNFa wells.
Experiment [2] in a line: reduction of polyQ htt aggregates in cells – imaging, exon1htt(103Q)mCFP cells, high-content imaging, primary screen (AID 483;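 active = visual image review flags a hit and inhibition of aggregation exceeds 20%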;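 note: compound exposure lasted 3 days before fixation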;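 for nuclei count: percent of the per-plate median nuclei count of sample wells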). The following applies: exon1htt(103Q)mCFP cell line, aggregate imaging, at 2 µM; inhibition of aggregation: stronger effect = higher value; nuclei count: measured here: cell count, toxicity.
Experiment [3] is described as follows: endothelial E-selectin expression blockers – imaging, HUVEC, immunofluorescence, MLSMR starter and 10KST1 sets, primary screen (AID 487;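 active = visually confirmed hit in the image check and inhibition above 20%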;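 for inhibition: signal is fraction of cell area covered by stained E-selectin grains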;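 for nuclei count: 100% = median nuclei count of all wells on the same plate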). To be noted: HUVEC TNFalpha-induced E-selectin immunofluorescence imaging, at 2 µM; inhibition: stronger effect = higher value; nuclei count: measured here: cell number, toxicity.
The target of experiment [4] is Voltage-gated potassium channel subunit beta-2 (Rattus norvegicus) (UniProt P62483). Description: inhibitors of rat Kvbeta2 reductase activity – biochemical, NADPH fluorescence, primary screen (AID 622;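 active = fluorescence slope higher than the sample average by over 3 SD, cut at about -0.22 in these data, passing the limit was not always enough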;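 note: slope of raw intensity against log time taken from 70 to 1610 s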). The following applies: recombinant KvBeta, 4-cyanobenzaldehyde reduction, at 10 µM, stronger effect = higher value.
For experiment [5] the target is unchanged. Description: enhancers of rat Kvbeta2 NADPH turnover – biochemical, NADPH fluorescence, primary screen (AID 623;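 active = NADPH fluorescence slope more negative than the mean of all samples by about 3 SD, 99.7% confidence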;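 note: fluorescence intensity change per second fitted from 20 to 320 s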). The following applies: Recombinant KvBeta, NADPH fluorescence decrease slope, 10 min; at 10 µM; stronger effect = lower value.
Experiment [6] deals with Alpha-2C adrenergic receptor (Homo sapiens) (UniProt P18825). The experiment is described as follows: compounds altering alpha2C-coupled GIRK flux – cell-based, HEK293 alpha2C/GIRK1/2, thallium flux, primary screen (AID 624;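 active = fluorescence slope after compound addition differing from the mean of all screened samples at 99.7% confidence, in either direction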;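 note: slope of fluorescence ratio to pre-addition baseline per second over 15 to 24 s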). To be noted: thallium flux BTC fluorescence, at 10 µM, actives lie on both sides.
The nature of experiment [7]: inhibitors of larval lipid processing in zebrafish, primary screen, whole organism, PED6 fluorescence, gall bladder and intestine (AID 686;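 active = a full or partial loss of lipid-probe fluorescence in the fish gall bladder, intestine or both, judged by eye; inactive = no fluorescence loss, or compound toxic to the fish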;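 note: signal comes from phospholipase A2 cleavage of quenched PED6 carried via bile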). To be noted: Zebrafish larvae PED6 lipid processing, fluorescence scoring; screened at 20 µM (by protocol). An outline of the steps: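 Doses: 20 µM single dose. Test system: live zebrafish larvae aged 5-7 days, whole organism. Quantity: five larvae per well. Measured by: By-eye fluorescence microscopy. Reagent: ingested quenched lipid PED6 at 100 nM. Read-out: visual per-well fluorescence inhibition score. Times: overnight exposure of larvae to compound plus PED6.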

Experiment [8] in a line: blockers of RIG-like receptor reporter activation – cell-based, Sendai virus stimulus, luciferase, 10K MLSCN set, TLR/RLR signaling modifier project, primary screen (AID 602276;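 active = inhibition at or above 50% at 10 µM; inactive = inhibition below 50%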;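 note: firefly luciferase from ISG56 promoter only with Renilla not read in this screen; 0% = Sendai virus plus DMSO and 100% = medium plus DMSO without virus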). To be noted: HEK293 RL24 IRF3 luciferase reporter, at 10 µM, stronger effect = higher value.
A short description of experiment [9]: TLR3 IRF3 reporter activation blockers – cell-based, poly I:C stimulus, luciferase, 10K MLSCN set, primary screen (AID 602277). The following applies: HEK293-TLR3 RL24 IRF3 luciferase reporter, at 10 µM, stronger effect = higher value. For orientation: In a reporter assay the amount or activity of a reporter protein is the signal.

Voltage-gated potassium channel subunit beta-2 (Rattus norvegicus), sequence (P62483 whole entry, looked up): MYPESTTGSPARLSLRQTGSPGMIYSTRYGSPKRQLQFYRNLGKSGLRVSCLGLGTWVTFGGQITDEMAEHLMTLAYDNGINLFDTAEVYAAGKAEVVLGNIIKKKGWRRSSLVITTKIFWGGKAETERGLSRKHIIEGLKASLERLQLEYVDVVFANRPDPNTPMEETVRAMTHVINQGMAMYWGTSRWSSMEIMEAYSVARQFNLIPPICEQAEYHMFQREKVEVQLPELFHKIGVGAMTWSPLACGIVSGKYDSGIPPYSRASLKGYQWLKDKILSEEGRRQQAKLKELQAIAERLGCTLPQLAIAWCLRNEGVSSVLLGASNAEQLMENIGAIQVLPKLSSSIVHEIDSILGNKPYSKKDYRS
Alpha-2C adrenergic receptor (Homo sapiens), sequence (P18825 whole entry, looked up): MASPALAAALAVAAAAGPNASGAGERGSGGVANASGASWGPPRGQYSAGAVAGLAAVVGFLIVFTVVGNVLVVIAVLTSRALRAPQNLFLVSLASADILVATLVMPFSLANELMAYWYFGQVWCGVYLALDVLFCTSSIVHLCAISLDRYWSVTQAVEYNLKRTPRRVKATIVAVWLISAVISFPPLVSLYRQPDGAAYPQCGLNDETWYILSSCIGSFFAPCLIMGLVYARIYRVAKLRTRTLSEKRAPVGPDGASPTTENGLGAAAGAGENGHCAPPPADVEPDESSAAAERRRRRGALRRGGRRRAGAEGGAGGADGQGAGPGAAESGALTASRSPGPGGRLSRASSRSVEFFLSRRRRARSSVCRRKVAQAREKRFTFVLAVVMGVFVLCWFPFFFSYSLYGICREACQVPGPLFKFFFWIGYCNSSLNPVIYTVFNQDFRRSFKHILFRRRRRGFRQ

Consider `CCOc1ccccc1N1CC(O)=C(c2nc3ccccc3s2)C1=N`, for which the cell count in experiment [1] is 348. For the same molecule, the inhibition (usually the relative decrease from the control value, in per cent) in experiment [1] is -0.8% (inactive); in experiment [3], -69.5% (inactive); in experiment [8], -19.5% (inactive); in experiment [9], 55.4% (active). Moreover, in experiment [2], the inhibition of aggregation is 0.2% (inactive). Further, the nuclei count in experiment [2] came out at 97.7%; in [3], 92%. Further, the fluorescence slope in experiment [4] was -0.291 (inactive). In experiment [5], the NADPH fluorescence slope was -3.9e-05 (inactive). In addition, the slope in experiment [6] is 0.00531 (inactive). Also, the molecule was classed as inactive in experiment [7].
As to `Cc1cccc(OCC(=O)Nc2cc(C)ccc2O)c1`, the cell count in experiment [1] is 311. Moreover, the inhibition was 0.5% (inactive) in [1], -15.1% (inactive) in experiment [3], 10.8% (inactive) in experiment [8] and 15.6% (inactive) in [9]. Further, the inhibition of aggregation in experiment [2] is -9.5% (inactive). The values for the nuclei count in experiment [2] and in experiment [3] were 95.3% and 87.8%, respectively. Also, the fluorescence slope in [4] was -0.446 (inactive). Moreover, the NADPH fluorescence slope in [5] was -2.2e-05 (inactive). In [6], the slope was 0.00484 (inactive). Besides, the call in experiment [7] was inactive.
As to `COc1ccc(CCN(Cc2cc3cccc(C)c3[nH]c2=O)C(=O)N2CCCC2)cc1OC`, the cell count in experiment [1] came out at 207. Further, the inhibition in [1] is 2.1% (inactive); in experiment [3], 11.6% (inactive); in experiment [8], 10.3% (inactive); in [9] it was 16.5% (inactive). Moreover, the inhibition of aggregation in [2] was 8.7% (inactive). Besides, the nuclei count in experiment [2] turned out to be 94.8%; in [3], 91.3%. Besides, the fluorescence slope in [4] is -0.458 (inactive). Besides, the NADPH fluorescence slope in experiment [5] is -8.2e-05 (inactive). For the same molecule, the slope in [6] was 0.00488 (inactive). The result in experiment [7] was inactive.
For the molecule `CN(Cc1ccc(-n2cccn2)cc1)C(=O)c1cnn2c1NC(c1ccco1)CC2C(F)(F)F` (stereo unspecified), the cell count in experiment [1] is 326. For the same molecule, the inhibition was 9.3% (inactive) in [1], -100% (inactive) in experiment [3], 8.13% (inactive) in experiment [8] and 5.75% (inactive) in [9]. In addition, the inhibition of aggregation in experiment [2] is -30.3% (inactive). The nuclei count came to 115% in [2] and 120% in [3]. Further, the fluorescence slope in experiment [4] is -0.509 (inactive). Further, the NADPH fluorescence slope in [5] is -4e-05 (inactive). Further, in [6], the slope was 0.00457 (inactive). Besides, the outcome in experiment [7] was inactive.
`COc1ccc(OC)c(Nc2nc(-c3cccs3)cs2)c1`: the cell count in experiment [1] came to 333. The inhibition is 1.5% (inactive) in experiment [1], -35.5% (inactive) in [3], 7.1% (inactive) in experiment [8] and -5.46% (inactive) in [9]. The inhibition of aggregation in [2] is -9.1% (inactive). In addition, the nuclei count in experiment [2] was 104%; in [3], 110%. Also, in experiment [4], the fluorescence slope was -0.444 (inactive). Besides, in [5], the NADPH fluorescence slope is -6e-05 (inactive). Also, the slope in experiment [6] was 0.00343 (inactive). Besides, in experiment [7], the outcome is “active; weak signal in gallbladder and intestine”.
Take `O=C(CCn1[nH]c(=O)c2ccccc2c1=O)NCCO`: in experiment [1], the cell count turned out to be 588. The inhibition was -6.5% (inactive) in [1], -35.4% (inactive) in [3], 1.06% (inactive) in [8] and -8.68% (inactive) in [9]. Further, in experiment [2], the inhibition of aggregation is 0.4% (inactive). The values for the nuclei count in experiment [2] and in experiment [3] were 97.8% and 71.1%, respectively. Further, in [4], the fluorescence slope was -0.361 (inactive). Besides, the NADPH fluorescence slope in experiment [5] was -5.6e-05 (inactive). In addition, the slope in experiment [6] was 0.00681 (inactive). Moreover, the result in experiment [7] was inactive.
On to `c1ccc(-c2cc(CSc3nc4ccccc4[nH]3)on2)cc1`, for which the cell count in experiment [1] is 416. In addition, the inhibition was 5.3% (inactive) in [1], -68.7% (inactive) in experiment [3], -0.361% (inactive) in [8] and -25% (inactive) in [9]. Besides, the inhibition of aggregation in experiment [2] was -43% (inactive). In addition, the results for the nuclei count in experiment [2] and in experiment [3] were 99.4% and 116%, respectively. In addition, in [4], the fluorescence slope was -0.376 (inactive). The NADPH fluorescence slope in [5] was -8.1e-05 (inactive). The slope in [6] was 0.00533 (inactive). For the same molecule, the outcome in [7] was inactive.
With `CC(=O)NC(C)C(=O)OCc1ccc(Cl)cc1Cl` (stereo unspecified), the cell count in [1] was found to be 478. For the same molecule, the inhibition is -21.6% (inactive) in experiment [1], -22.9% (inactive) in experiment [3], 10.8% (inactive) in experiment [8] and 12.4% (inactive) in [9]. Besides, in experiment [2], the inhibition of aggregation is -3.7% (inactive). Also, the nuclei count was determined as 74.8% in experiment [2] and 134% in [3]. Further, the fluorescence slope in experiment [4] is -0.467 (inactive). Moreover, the NADPH fluorescence slope in experiment [5] was -5.2e-05 (inactive). Besides, in [6], the slope is 0.00444 (inactive). Moreover, the result in [7] was inactive.
Take `Cc1cnc(C(=O)Nc2ccccc2-n2cccc2)cn1`: in [1], the cell count came out at 426. In addition, the inhibition in experiment [1] is 6% (inactive); in experiment [3] it was -157% (inactive); in experiment [8], -12.6% (inactive); in experiment [9], 0.535% (inactive). Also, the inhibition of aggregation in [2] is -9.1% (inactive). In addition, the nuclei count is 107% in experiment [2] and 115% in experiment [3]. Moreover, in experiment [4], the fluorescence slope was -0.379 (inactive). Besides, in experiment [5], the NADPH fluorescence slope was -5.7e-05 (inactive). Besides, the slope in experiment [6] was 0.00535 (inactive). The result in [7] was inactive.
As for `CCN(CC)S(=O)(=O)c1ccc(NC(=O)c2cccc3c2C(=O)N(CCOC)C3)cc1`, the cell count in [1] amounted to 778. Further, the inhibition in experiment [1] was -3.6% (inactive); in experiment [3] it was -84.2% (inactive); in experiment [8], 10.3% (inactive); in experiment [9], 26.3% (inactive). Also, in experiment [2], the inhibition of aggregation was 5.3% (inactive). The nuclei count in experiment [2] is 93.3%; in experiment [3], 129%. Further, the fluorescence slope in experiment [4] was -0.244 (inactive). For the same molecule, the NADPH fluorescence slope in experiment [5] was -2.6e-05 (inactive). Besides, the slope in [6] is 0.00636 (inactive). In addition, the result in [7] was inactive.
Regarding `COC(=O)c1ccc(COC(=O)c2c(C)nn(Cc3ccccc3Cl)c2Cl)o1`, the cell count in experiment [1] was 431. Besides, the inhibition in experiment [1] was -20.9% (inactive); in [3], 46.3% (inactive); in experiment [8], 17.9% (inactive); in [9], 19.2% (inactive). Also, the inhibition of aggregation in experiment [2] was 7% (inactive). The figures for the nuclei count in [2] and in experiment [3] were 73.5% and 70.3%, respectively. The fluorescence slope in experiment [4] is -0.408 (inactive). Also, the NADPH fluorescence slope in experiment [5] is 1.7e-05 (inactive). The slope in [6] is 0.00741 (inactive). Also, in experiment [7], the result was inactive.
Consider `O=C(Nc1ccc2oc(Cc3ccc(Cl)cc3)nc2c1)c1cccnc1`, for which the cell count in experiment [1] was found to be 396. The inhibition in [1] is 6.7% (inactive); in experiment [3], -15% (inactive); in experiment [8], 14.7% (inactive); in experiment [9] it was 7.42% (inactive). The inhibition of aggregation in [2] was -0.8% (inactive). For the same molecule, the nuclei count is 93.5% in experiment [2] and 114% in experiment [3]. In addition, the fluorescence slope in experiment [4] is -0.364 (inactive). In experiment [5], the NADPH fluorescence slope was -2.3e-06 (inactive). The slope in [6] was 0.00427 (inactive). Further, in experiment [7], the molecule was called inactive.
Turning to `COCCCN1C(=O)C(O)=C(C(C)=O)C1c1ccccn1` (stereo unspecified), the cell count in experiment [1] came to 686. Further, the inhibition in experiment [1] was -1.7% (inactive); in experiment [3], -38.3% (inactive); in [8] it was 12.4% (inactive); in experiment [9], 14.4% (inactive). For the same molecule, in [2], the inhibition of aggregation is -2% (inactive). The nuclei count in experiment [2] and in [3] was 116% throughout. Further, the fluorescence slope in [4] was -0.399 (inactive). The NADPH fluorescence slope in [5] is -6.2e-05 (inactive). Besides, the slope in [6] is 0.00486 (inactive). Moreover, the outcome in experiment [7] is “active; weak signal in gallbladder only”.
